These results are taken from ChEMBL document CHEMBL2380287, “PEG mediated synthesis and pharmacological evaluation of some fluoro substituted pyrazoline derivatives as antiinflammatory and analgesic agents” (2013).

For the experiment, the system named is Rattus norvegicus. Put plainly: Analgesic activity in rat at 25 mg/kg, po after 60 mins by radiant heat tail flick method relative to control. Format: functional. To be noted: 1 h. The gist of the method: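 Rats, six per group, were dosed orally at 25 mg/kg. Analgesia was measured at 60 min by the radiant heat tail flick method and expressed as percentage analgesia. Animals were kept on a 12/12 h light/dark cycle with free access to water and standard pellet diet.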
A general note: Thermal pain tests record how soon the animal reacts.
One may read the inhibition in vivo as the drop in the measured response relative to a control, in per cent. Take `CC(=O)N1N=C(c2ccc(F)cc2)CC1c1cn(-c2ccccc2)nc1-c1ccccc1` (stereo not given): the inhibition in vivo at 25 mg/kg is 35%.
Regarding `Fc1ccc(C2=NN(c3ccccc3)C(c3cn(-c4ccccc4)nc3-c3ccc(Cl)cc3)C2)cc1` (stereo not given), the inhibition in vivo at 25 mg/kg was 43%.
On to `Fc1ccc(C2=NN(c3ccccc3)C(c3cn(-c4ccccc4)nc3-c3ccccc3)C2)cc1` (stereo not given), for which the inhibition in vivo at 25 mg/kg stood at 35%.
Take `Fc1ccc(C2=NN(c3ccccc3)C(c3cn(-c4ccccc4)nc3-c3ccc(Br)cc3)C2)cc1` (stereo not given): the inhibition in vivo at 25 mg/kg was 71%.
As for `CC(=O)N1N=C(c2ccc(F)cc2)CC1c1cn(-c2ccccc2)nc1-c1ccc(Cl)cc1` (stereo not given), the figure is 44%; as for `O=[N+]([O-])c1cccc(-c2nn(-c3ccccc3)cc2C2CC(c3ccc(F)cc3)=NN2c2ccccc2)c1` (stereo not given), 108%; as for `Fc1ccc(C2=NN(c3ccccc3)C(c3cn(-c4ccccc4)nc3-c3ccc(F)cc3)C2)cc1` (stereo not given), 41%.
Consider `COc1ccc(-c2nn(-c3ccccc3)cc2C2CC(c3ccc(F)cc3)=NN2C(C)=O)cc1` (stereo not given), for which the inhibition in vivo at 25 mg/kg came to 66%.
Take `CC(=O)N1N=C(c2ccc(F)cc2)CC1c1cn(-c2ccccc2)nc1-c1cccc([N+](=O)[O-])c1` (stereo not given): the inhibition in vivo at 25 mg/kg was 109%.
For `CC(=O)N1N=C(c2ccc(F)cc2)CC1c1cn(-c2ccccc2)nc1-c1ccc(C)cc1` (stereo not given), the inhibition in vivo at 25 mg/kg came out at 110%.
For the molecule `Cc1ccc(-c2nn(-c3ccccc3)cc2C2CC(c3ccc(F)cc3)=NN2c2ccccc2)cc1` (stereo not given), the inhibition in vivo at 25 mg/kg is 110%.
Regarding `COc1ccc(-c2nn(-c3ccccc3)cc2C2CC(c3ccc(F)cc3)=NN2c2ccccc2)cc1` (stereo not given), the inhibition in vivo at 25 mg/kg was determined as 66%.
For `CC(=O)Oc1ccccc1C(=O)O` [ASPIRIN], the inhibition in vivo at 25 mg/kg came out at 119%.
For the molecule `CC(=O)N1N=C(c2ccc(F)cc2)CC1c1cn(-c2ccccc2)nc1-c1ccc(Br)cc1` (stereo not given), the inhibition in vivo at 25 mg/kg stood at 71%.
For `CC(=O)N1N=C(c2ccc(F)cc2)CC1c1cn(-c2ccccc2)nc1-c1ccc(F)cc1` (stereo not given) the value was 43%.
